High-throughput results as filed in PubChem BioAssay.
TRPC6 inhibitor: blocks the mouse TRPC6 cation channel; Q61143; HEK293-TRPC6, membrane potential dye, ACh-evoked depolarization; active compounds read low; B-score at 10 µM; hit rate 1.1% among 310,000;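 active = B-score under library mean minus 3 SD, initial fluorescence not abnormally high, positive integrated signal ratio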;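 also: B-score derived from integrated fluorescence ratio over the kinetic read; more negative B-score means stronger inhibition of depolarization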
TRPC4 block: TRPC4 (mouse) channel inhibition. Q9QUQ5. HEK293 TRPC4beta/mu-opioid, DAMGO-evoked Fluo4 calcium flux; active compounds read low. B-score at 10 µM. hit rate 0.39% among 300,000;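 active = B-score over 3 SD under the library average, no early fluorescence shift, positive overall ratio signal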
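Assay system: HEK293 cells with stable TRPC4beta plus mu-opioid receptor expression. Dosing: single dose. Measured by: Fluo4 Ca2+ flux fluorescence. Also added: DAMGO in two steps, submaximal then maximal. Read-out: B score from integrated Fluo4 fluorescence ratio.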
Kir21 inh: blocks the mouse Kir2.1 inward-rectifier potassium channel. P35561. HEK293-Kir2.1, FluxOR thallium flux fluorescence; active compounds read low. B-score at 10 µM. hit rate 0.85% among 310,000;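 active = fluorescence ratio B-score at or below minus 3 SD of library scores, with starting-brightness B-score within 2 SD, cut at about -4.2 in these data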;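 also: channel flux triggered by added potassium and thallium sulfate stimulus; B-score of peak minus minimum fluorescence over baseline after thallium stimulus; more negative B-score means stronger Kir2.1 block with less thallium influx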
TRPC6 act: activators of mouse TRPC6 channel | HEK293-TRPC6 membrane potential dye fluorescence; active compounds read high | hit rate 0.13% among 310,000 | Q61143 | B-score at 10 µM | AID 2550;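 active = B-score of the integrated fluorescence ratio above library mean plus 3 SD, and starting fluorescence ratio within library mean plus 5 SD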;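 also: higher score means more depolarization so channel activation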
TRPC4 agonist: TRPC4 (mouse) channel activation; Q9QUQ5; HEK293 TRPC4beta/mu-opioid, Fluo4 calcium fluorescence; active compounds read high; B-score at 10 µM; hit rate 0.49% among 310,000;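 active = B-score above 5 SD of library B-scores, and initial fluorescence ratio not above library mean plus 5 SD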;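 also: positive B-score marks a calcium rise read as TRPC4 activation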
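Incubation: 45 min room-temperature Fluo4 loading, 110 s read / System: HEK293 cells stably co-expressing mouse TRPC4beta and mu-opioid receptor / Signal: Fluo4 fluorescence, kinetic / Control set: buffer (low) and maximal DAMGO (high) / Measure: integrated baseline-normalised fluorescence ratio, converted to per-well B score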
TRPC4 PAM: allosteric potentiators of mouse TRPC4 channel | Q9QUQ5 | HEK293 TRPC4beta/mu-opioid, DAMGO EC20, Fluo-4 Ca2+ flux; active compounds read high | B-score at 10 µM | hit rate 0.42% among 310,000;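 active = B-score of calcium response area above 5 SD of library B-scores, with initial fluorescence ratio within 5 SD of library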;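 also: B-score of integrated fluorescence ratio over time as area under calcium response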
Active calls of the source: *; i = inactive. Compounds with a hit are over-represented: about 2.9% of the library has one in this group of screens.

SMILES | TRPC6 inhibitor | TRPC4 block | Kir21 inh | TRPC6 act | TRPC4 agonist | TRPC4 PAM
CCOC(=O)C1(CCOc2ccccc2)CCN(Cc2cccn2-c2ncccn2)CC1 | i | -9* | -1.4 | i | i | i
Cc1ccc(S(=O)(=O)N(Cc2ccc(F)cc2)Cc2ccco2)cc1 | i | i | -0.7 | i | i | i
CCN(CC)CCNCC1C(=O)O[C@@H]2C[C@@]3(C)CCC[C@H](C)C3=C[C@H]12 (some centres not stated) | i | i | -0.64 | i | i | 11*
CCn1c(N2CCN(S(=O)(=O)CC)CC2)nc2ccccc21 | i | i | -0.88 | i | 126* | i
O=C1Nc2ccccc2OC1CC(=O)N1CCOCC1 (configuration not stated) | i | i | 0.15 | i | i | i
CCCCCCCCC1=NCCc2c1[nH]c1ccccc21 | i | i | -7.8* | i | i | i
O=S(=O)(N1CCOCC1)N1CCN(c2ccc(F)cc2)CC1 | i | i | 2.1 | i | i | i
CCc1ccccc1OCCCCCNCCO | i | i | -1.8 | i | i | 11*
OC1(c2ccc(F)cc2)CCN(Cc2ccccc2)C1 (configuration not stated) | i | -6* | -4.5* | i | i | i
O=C(NCCCN1CCOCC1)c1ccc(NC(=O)C2COc3ccccc3O2)cc1 (configuration not stated) | i | -6* | 1.6 | i | 78* | i
c1ccc(CN2CCC(Nc3nc(-c4ccccc4)nc4ccccc34)CC2)cc1 | -6.6* | i | -0.31 | i | i | i
c1ccc(CSc2nnc(-c3ccco3)n2Cc2ccco2)cc1 | i | i | -1.4 | i | i | i
COc1cccc(NC(=S)N(CCc2nc3cc(C)c(C)cc3[nH]2)Cc2cccnc2)c1 | i | i | 0.91 | i | i | i
Cc1ccc2c(c1)N(C(=O)CCC(=O)Nc1ccccc1Cl)CC(C)O2 (configuration not stated) | i | -8* | -1.7 | i | i | i
Fc1ccc(-n2c(Cc3cccs3)n[nH]c2=S)cc1Cl | i | i | -4.2* | i | i | i
Cn1c(=O)cc(OCCCC(=O)NCCN2CCN(c3ccccc3F)CC2)c2ccccc21 | i | i | -0.92 | i | i | i
NC(=O)COc1ccc(=O)n(-c2ccccc2)n1 | i | i | 3 | i | i | i
CC(=Nc1ccc(C)cc1)c1sc2ccccc2c1O | i | -6* | 1.1 | i | i | i
O=C(CCn1c(=S)oc2ccccc21)Nc1ccc(F)cc1 | i | i | 1.9 | i | i | i
CNc1ccccc1C(C)(C)c1cc(-c2ccco2)n[nH]1 | i | i | -0.16 | i | i | i
Cc1ccn2cc(CCNS(=O)(=O)c3ccc4ccccc4c3)nc2c1 | i | i | -1.6 | i | i | i
CCN(Cc1ccccc1)S(=O)(=O)c1ccc2c(c1)NC(=O)CC(=O)N2 | i | i | -2.2 | i | i | i
CC(C)CNC(=S)N1CCN(c2nc3ccccc3s2)CC1 | i | i | -0.09 | i | i | i
CCOc1cc(N2CCOCC2)c(OCC)cc1NC(=O)CN1CCc2ccccc2C1 | i | i | 0.73 | i | i | 12*
Cc1ccc2[nH]c(C)c(CCN(Cc3cccnc3)C(=S)NC(C)(C)C)c2c1 | i | i | -1.4 | i | i | 16*
SMILES | TRPC6 inhibitor | TRPC4 block | Kir21 inh | TRPC6 act | TRPC4 agonist | TRPC4 PAM
COc1ccc(C2=CSC3=NCCN23)cc1OC | i | i | -0.19 | i | i | i
Cc1ccc(CNC(=O)CCC(=O)c2cccs2)cc1 | i | i | 0.45 | i | i | i
CCOC(=O)C1CCCN(CC(=O)c2ccc(F)cc2)C1 (configuration not stated) | i | i | 0.28 | i | 81* | i
O=C(COc1ccc(Br)cc1Br)NNC(=O)c1cccs1 | i | i | -0.53 | i | i | i
N#CC1=C(SCc2ccccc2)NC(=O)CC1c1ccco1 (configuration not stated) | i | i | -9.1* | i | i | i
Cc1cc(OCCCCCn2ccnc2)cc(C)c1Cl | i | i | -3.4 | i | 75* | i
COc1cccc(C(=O)Nc2ccc(NC(=O)Cc3ccccc3)cc2)c1 | i | i | 1.5 | i | i | i
CC(=O)N1CCCc2ccc(NS(=O)(=O)c3ccc(C)c(C)c3)cc21 | i | i | -1.7 | i | i | i
Cc1sc2ncnc(NCC(c3ccccc3)N(C)C)c2c1C (configuration not stated) | i | i | 0.99 | i | 218* | i
C/C(=N\NC(=O)CCc1ccccc1)C1C(=O)c2ccccc2C1=O | i | i | 1.4 | i | i | i
COc1ccc(CNC(=O)C2CCN(S(=O)(=O)c3ccc(-c4nn[nH]n4)cc3)CC2)cc1 | i | i | -0.66 | i | i | i
CN(C)CCSc1nnc2sc3ccccc3n12 | i | i | 0.19 | i | i | 11*
CC(C)OC(=O)C(C)(C)Oc1ccc(C(=O)c2ccc(Cl)cc2)cc1 | i | i | -0.17 | i | i | i
Cc1ccc(S(=O)(=O)CCC(=O)NCCC2=CCCCC2)cc1 | i | i | 0.17 | i | i | i
Cc1cc(/C=N/NC(=O)c2c(Br)cnn2C)c(C)n1-c1cccc(Br)c1 | i | i | -1.5 | i | i | i
COC(=O)C1=C(C)N(Cc2ccccc2)C(=S)N[C@H]1c1cccc(F)c1 | i | -5* | -0.04 | i | i | i
O=C(c1cccc(OC2CCN(Cc3cccc(OCCO)c3)CC2)c1)N1CCCC1 | i | i | -0.64 | i | i | i
CCN(CC)CCNC(=O)c1cc2c(-c3cccc(OC)c3)nn(C)c2s1 | i | i | -0.12 | i | i | 17*
CC(C)n1c(N2CCN(C(=O)Nc3ccccc3)CC2)nc2ccccc21 | i | i | -0.66 | i | i | i
COc1ccc(OCC(O)CN2CCN(c3ccc(Cl)cc3)CC2)cc1 (configuration not stated) | i | i | 1.9 | i | i | i
